{
  "source": "BindingDB's records for doi:10.1021/jm001008m",
  "about": "(University of The Saarland, 2000)",
  "key": {"[1]": {"molecular_target": "T1, Steroid 17-alpha-hydroxylase/17,20 lyase (Rattus norvegicus, UniProt P11715)", "T1 sequence (P11715 whole entry)": "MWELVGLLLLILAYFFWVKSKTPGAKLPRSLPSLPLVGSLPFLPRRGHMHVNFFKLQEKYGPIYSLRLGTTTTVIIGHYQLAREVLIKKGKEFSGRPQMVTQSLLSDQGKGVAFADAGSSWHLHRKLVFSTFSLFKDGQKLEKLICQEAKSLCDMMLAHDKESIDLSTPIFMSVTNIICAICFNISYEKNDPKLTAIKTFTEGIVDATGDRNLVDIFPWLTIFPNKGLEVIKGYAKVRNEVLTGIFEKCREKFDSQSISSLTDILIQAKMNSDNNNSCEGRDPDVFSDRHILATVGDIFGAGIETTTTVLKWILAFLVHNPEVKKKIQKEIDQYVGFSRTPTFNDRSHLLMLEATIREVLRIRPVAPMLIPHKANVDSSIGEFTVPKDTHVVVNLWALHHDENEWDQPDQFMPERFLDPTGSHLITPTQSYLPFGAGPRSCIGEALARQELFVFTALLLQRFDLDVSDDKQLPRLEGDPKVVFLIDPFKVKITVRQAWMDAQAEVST", "assay": "Evaluated for the inhibitory activity towards Cytochrome P450 17 rat enzyme using testicular microsome at 25 uM of substrate (progesterone)", "in_short": "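Testicular microsomes (human for human enzyme, rat for rat enzyme) incubated with progesterone substrate at 25 µM; product measured by RP-HPLC with UV detection. IC50 = concentration giving 50% inhibition, mean of at least two experiments.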"}, "[2]": {"molecular_target": "T2, Steroid 17-alpha-hydroxylase/17,20 lyase (Homo sapiens, UniProt P05093)", "T2 sequence (P05093 whole entry)": "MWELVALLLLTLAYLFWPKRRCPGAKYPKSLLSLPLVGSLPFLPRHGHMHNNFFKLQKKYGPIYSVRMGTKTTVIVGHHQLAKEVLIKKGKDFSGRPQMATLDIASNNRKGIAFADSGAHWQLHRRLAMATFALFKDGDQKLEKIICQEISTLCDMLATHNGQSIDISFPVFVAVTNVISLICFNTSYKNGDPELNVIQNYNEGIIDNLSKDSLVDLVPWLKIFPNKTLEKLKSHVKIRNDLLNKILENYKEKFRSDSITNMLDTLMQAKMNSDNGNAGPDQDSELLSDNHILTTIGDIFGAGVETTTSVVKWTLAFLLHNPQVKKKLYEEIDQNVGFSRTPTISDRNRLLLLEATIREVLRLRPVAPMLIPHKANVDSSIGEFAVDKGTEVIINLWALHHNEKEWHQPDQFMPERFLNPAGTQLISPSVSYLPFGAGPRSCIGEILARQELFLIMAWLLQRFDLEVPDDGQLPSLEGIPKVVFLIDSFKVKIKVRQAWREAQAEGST", "assay": "Evaluated for the inhibitory activity towards Cytochrome P450 17 human enzyme using testicular microsome at 25 uM of substrate (progesterone)"}, "[3]": {"molecular_target": "T3, 3-oxo-5-alpha-steroid 4-dehydrogenase 2 (Homo sapiens, UniProt P31213)", "T3 sequence (P31213 whole entry)": "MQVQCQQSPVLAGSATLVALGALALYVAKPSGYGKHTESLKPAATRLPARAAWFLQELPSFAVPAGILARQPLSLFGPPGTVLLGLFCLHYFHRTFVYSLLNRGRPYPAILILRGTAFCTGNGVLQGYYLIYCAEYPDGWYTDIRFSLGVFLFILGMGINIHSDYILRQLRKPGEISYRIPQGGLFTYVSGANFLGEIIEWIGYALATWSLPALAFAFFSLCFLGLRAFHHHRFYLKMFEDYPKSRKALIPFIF", "assay": "Evaluated for the inhibitory activity against human steroid 5-alpha-reductase type 2 from human BPH tissue at 210 nM of testosterone", "in_short": "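Enzyme from prostate homogenate of BPH patients, assayed at pH 5.5 with radiolabeled testosterone at 210 nM; product separated by HPLC. IC50 taken as inhibitor concentration giving 50% inhibition; mean of at least two experiments.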"}},
  "data": [
    {"compound": "CC(N=O)[C@H]1CCC2C3CCC4=CC(=O)CCC4(C)C3CCC21C", "note": "(stereo partly drawn) [17-(1-Hydroxyimino-ethyl)-10,13-dimethyl-1,2,6,7,8,9,10,11,12,13,14,15,16,17-tetradecahydro-cyclopenta[a]phenanthren-3-one]", "values": [
      {"measurement": "IC50", "setting": "[1]", "value": "> 125000", "unit": "nM"},
      {"measurement": "IC50", "setting": "[2]", "value": "> 2500", "unit": "nM"},
      {"measurement": "IC50", "setting": "[3]", "value": 580, "unit": "nM"}
    ]}
  ]
}
